# Assay outcomes as filed in PubChem.
# RGS4 inh: inhibitors of human RGS4; AID 463165; 310,000 tested, 0.45% active; P49798; B-score at 10 µM; HEK293 M3R/RGS4 inducible, Fluo-4 calcium flux; hits give high values; triggered by carbachol at its EC20;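 active means B-score, a plate-corrected calcium signal, over three deviations above library mean, with baseline fluorescence within five deviations of library mean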;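 further: RGS4 expression induced by doxycycline in cells with stable M3 receptor; B-score is computed from the integrated fluorescence ratio over baseline after carbachol; higher B-score means a larger calcium signal and so more RGS4 inhibition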
# Target sequence (P49798 whole entry, looked up): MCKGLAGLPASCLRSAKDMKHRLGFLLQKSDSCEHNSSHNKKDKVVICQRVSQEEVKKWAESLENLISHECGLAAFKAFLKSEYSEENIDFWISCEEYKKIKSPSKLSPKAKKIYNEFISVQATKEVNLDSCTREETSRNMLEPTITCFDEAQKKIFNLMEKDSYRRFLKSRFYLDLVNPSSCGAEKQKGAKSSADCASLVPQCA
# MrgX1 PAM: allosterically activates human MrgX1 receptor signaling; Q96LB2; MrgX1-HEK293, Fluo-4 calcium flux, FDSS; hits give high values; B-score at 10 µM; 310,000 tested, 0.63% active;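 active means plate-corrected calcium response at least 3 library SD above typical, normal starting fluorescence, not activating the receptor alone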;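 further: compound read alongside a low EC10 to EC30 dose of BAM8-22 agonist; peak minus trough fluorescence over baseline measured at the second addition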
# MrgX1 antagonist: blocks BAM8-22 activation of human MrgX1 receptor | B-score at 10 µM | 310,000 tested, 1.3% active | MRGX1-HEK293 calcium flux, Fluo-4, BAM8-22 antagonism; hits give low values | Q96LB2 | AID 588676;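 active means calcium-response B-score plate-corrected more than 3 library SD below zero, starting fluorescence within 5 deviations, no agonist response on first addition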;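 further: peak minus trough fluorescence over baseline after final BAM8-22 challenge near maximal dose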
# MrgX1 ag: agonists of human MrgX1 receptor | MrgX1-HEK293 cells, Fluo-4 calcium fluorescence, agonist mode; hits give high values | 310,000 tested, 0.44% active | Q96LB2 | B-score at 10 µM;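 active means calcium response B-score plate-corrected fluorescence ratio at least 3 library SD, with starting fluorescence B-score inside 5 SD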
#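 Test system: HEK293 cells stably expressing human MrgX1 receptor; Input: fifteen thousand cells per well; Dosing: compound delivered in addition one of three; Schedule: overnight seeding, then 1 h dark dye loading; Technique: Fluo-4 NW calcium fluorescence; Measure: B-scored fluorescence response ratio; Controls: positive and negative controls per plate.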
# RGS4 act: potentiators or activators of RGS4. HEK293 M3R/inducible RGS4, carbachol calcium flux Fluo4; hits give low values. B-score at 10 µM. 310,000 tested, 0.92% active. AID 463111;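 active means B-score of the integrated calcium signal more than 4 SD below the library mean, with starting fluorescence not abnormally high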;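 further: negative B-score means reduced calcium response which marks RGS4 activation or potentiation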
#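 Reagent: ECmax carbachol challenge; Test system: M3R-expressing HEK293 line, RGS4 induced by doxycycline; Schedule: overnight RGS4 induction, 30 min dye load 37 °C, 20 min compound RT; Detection: calcium dye Fluo4 fluorescence; Read-out: Agonist-evoked peak-minus-minimum fluorescence over baseline, integrated ratio, B score.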
# MrgX1 ag reconf: confirmation of human MrgX1 receptor agonists. shares compounds with MrgX1 ag. MrgX1-HEK293, Fluo-4 calcium fluorescence, FDSS. activation, % at 10 µM. 600 tested, 78% active. AID 602412;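 active means calcium signal rise, corrected for plate position, at least 3 library SD high, with starting brightness within 5 such deviations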
# HEK293 Ca flux: counter-screen for MrgX1 antagonists: effect in parental HEK293 cells. shares compounds with MrgX1 antagonist. Fluo-4 calcium fluorescence, FDSS. fluorescence ratio F(max-min)/F0 at 10 µM. 4,000 tested, 2% active. AID 624111;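 active means duplicate-averaged calcium fluorescence ratio at least three times the standard deviation of buffer wells, a nonspecific response in parental cells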
# HEK293 Ca counter: activity in parental HEK293 cells without MrgX1; parental HEK293 calcium flux, Fluo-4 fluorescence ratio; hits give high values; fluorescence ratio F(max-min)/F0 at 10 µM; 4,000 tested, 0.4% active; shares compounds with MrgX1 antagonist; AID 624114;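 active means calcium fluorescence ratio, averaged over duplicates, at least 3 SD of the buffer-well ratio, meaning a nonspecific response in receptor-free cells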;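 further: untransfected parental HEK293 lacking MrgX1 used as counterscreen for MrgX1 allosteric activators; fluorescence change taken during the second addition on a kinetic imager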
# HEK293 Ca cntr2: MrgX1 activator counter-screen hit in parental HEK293 cells; shares compounds with MrgX1 antagonist; 4,000 tested, 8.7% active; fluorescence ratio F(max-min)/F0 at 10 µM; Fluo-4 calcium fluorescence (FDSS); hits give high values; AID 624115;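 active means calcium fluorescence ratio at least three times the spread of buffer wells, meaning a non-specific response in parental cells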
# Active calls of the source: *; i = inactive; / = not tested or not shown. Hits are enriched below; roughly 3.5% of the tested compounds scored in any of these assays.
SMILES,RGS4 inh,MrgX1 PAM,MrgX1 antagonist,MrgX1 ag,RGS4 act,MrgX1 ag reconf,HEK293 Ca flux,HEK293 Ca counter,HEK293 Ca cntr2
CCc1nc2c(c(=O)c3ccccc3n2C)c(=O)n1C1CCCCCC1,i,i,i,117*,i,481%*,i,i,97*
COCCn1c(C)cc(C2=NNC(=Nc3ccccc3)SC2)c1C,i,i,i,i,i,/,/,/,/
COc1ccc(C)cc1NC(=O)C(=O)N/N=C(\C)CC(=O)Nc1cccnc1,i,i,i,i,i,/,/,/,/
COc1cscc1C(=O)O,i,i,i,i,i,/,/,/,/
COc1cccc(CN2CCN(Cc3cc4ccccc4[nH]3)CC2CCO)c1 (stereo not given),i,i,i,123*,i,313%*,i,i,49*
O=c1c2c(-c3ccccc3)csc2ncn1/N=C/c1cccc([N+](=O)[O-])c1O,i,i,i,71*,i,315%*,i,i,76*
COc1cc(/C=C2\SC(=S)N(NS(=O)(=O)c3ccccc3)C2=O)ccc1O,i,i,i,87*,i,375%*,i,i,99*
COC(=O)c1cc(CNC(=O)CCCSc2ccccc2)ccc1OC,i,/,/,/,i,/,/,/,/
COc1ccc(N2C(=O)CSC2c2ccccc2)cc1 (stereo not given),i,i,i,i,i,/,/,/,/
O=C(Nc1ccccn1)C1CCN(c2ncnc3c2nc2n3CCCCC2)CC1,i,i,i,i,i,/,/,/,/
CC1(C)Cc2ccccc2-c2nc(NCCO)n(-c3ccccc3)c(=O)c21,i,i,i,i,i,/,/,/,/
Cc1cc(=O)oc2ccc(OCC(=O)N3CCC(C)CC3)cc12,i,i,i,28*,i,215%*,i,i,i
CCOC(=O)c1c(NC(=O)c2ccccc2C(=O)O)sc2c1CCCC2,i,i,i,34*,i,192%*,i,i,i
CSc1nnc(C)c(/C=C/Nc2ccc(Cl)cc2)n1,i,i,i,45*,i,248%*,0.36*,i,74*
CCOC(=O)Cn1c(CCC(=O)O)ccc1-c1ccc(F)cc1,i,i,i,45*,i,170%*,i,i,i
O=C1/C(=C/c2ccccc2)Nc2ccccc21,i,i,i,128*,i,i,0.41*,i,224*
CC(OC(=O)CNS(=O)(=O)c1ccc(C#N)cc1)C(=O)Nc1cccc(C#N)c1 (stereo not given),i,i,i,i,i,/,/,/,/
Cc1ccc(-c2ccc(CCC(=O)O)n2-c2cccc(O)c2)cc1,i,i,i,28*,i,135%*,i,i,i
COC(=O)Cc1cc(=O)oc2cc(O)ccc12,i,i,i,i,i,/,/,/,/
c1ccc(Sc2nc(N3CCCCC3)nc(N3CCCCC3)n2)nc1,i,i,i,35*,i,211%*,i,i,59*
CCc1noc(C)c1C(=O)Nc1nc(-c2ccc(OC)c(OC)c2)cs1,i,i,i,i,i,/,/,/,/
COc1ccc(OC)c(NC(=O)Nc2c(O)ccc3ccccc23)c1,i,i,i,29*,i,i,i,i,i
N=C(N)SCc1nc2ccccc2c(=O)n1-c1ccccc1Cl,i,i,i,27*,i,203%*,i,i,i
O=c1[nH]c(=O)n(Cc2ccccc2)c2c1C(C(F)(F)F)(C(F)(F)F)N=C(c1ccco1)N2,i,i,i,41*,i,223%*,i,i,58*
